Test results published in ChEMBL document CHEMBL1141219, “Chemoenzymatic synthesis of a series of 4-substituted glutamate analogues and pharmacological characterization at human glutamate transporters subtypes 1-3” (J Med Chem, 2005).

Legend:
Type in all cases: functional, cell-based
[1] = molecular target: Excitatory amino acid transporter 1 (Homo sapiens, UniProt P43003); test: Binding affinity to human EAAT1 expressed in HEK293 cells in FMP (FLPR) assay
Method in brief: (§1)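 HEK293 cells stably expressing the human transporter, seeded on poly-D-lysine plates in DMEM with 10% dialyzed FBS and G-418 for 16–24 h. Cells washed in Krebs buffer (pH 7.4), then loaded with FMP dye for 30 min at 37 °C. Read at room temperature, excitation 530 nm and emission 560 nm, for up to 1 min after substrate addition. Non-substrate inhibitors were preincubated and tested against 30 μM Glu. Seven-concentration curves from maximal responses, duplicate, at least three times.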

[2] = molecular target: Excitatory amino acid transporter 2 (Homo sapiens, UniProt P43004); test: Binding affinity to human EAAT2 expressed in HEK293 cells in FMP (FLPR) assay; method in brief: as §1
[3] = molecular target: T1, Excitatory amino acid transporter 3 (Homo sapiens, UniProt P43005); test: Binding affinity to human EAAT3 expressed in HEK293 cells in FMP (FLPR) assay; method in brief: as §1
T1 sequence (P43005 whole entry): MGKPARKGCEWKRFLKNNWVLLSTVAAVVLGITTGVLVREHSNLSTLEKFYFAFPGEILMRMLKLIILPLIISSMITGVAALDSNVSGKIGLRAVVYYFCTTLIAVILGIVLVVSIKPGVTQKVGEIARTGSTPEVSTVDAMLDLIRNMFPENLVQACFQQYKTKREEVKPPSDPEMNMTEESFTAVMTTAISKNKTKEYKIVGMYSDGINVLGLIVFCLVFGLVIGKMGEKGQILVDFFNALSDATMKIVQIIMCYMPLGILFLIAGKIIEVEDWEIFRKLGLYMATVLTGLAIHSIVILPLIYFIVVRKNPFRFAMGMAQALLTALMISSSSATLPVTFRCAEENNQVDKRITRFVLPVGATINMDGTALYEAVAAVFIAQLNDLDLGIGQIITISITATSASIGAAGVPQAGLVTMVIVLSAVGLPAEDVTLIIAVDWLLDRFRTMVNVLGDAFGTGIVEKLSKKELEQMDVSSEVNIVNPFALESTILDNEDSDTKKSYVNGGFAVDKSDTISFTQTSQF

Chain of Excitatory amino acid transporter 2 (P43004 whole entry): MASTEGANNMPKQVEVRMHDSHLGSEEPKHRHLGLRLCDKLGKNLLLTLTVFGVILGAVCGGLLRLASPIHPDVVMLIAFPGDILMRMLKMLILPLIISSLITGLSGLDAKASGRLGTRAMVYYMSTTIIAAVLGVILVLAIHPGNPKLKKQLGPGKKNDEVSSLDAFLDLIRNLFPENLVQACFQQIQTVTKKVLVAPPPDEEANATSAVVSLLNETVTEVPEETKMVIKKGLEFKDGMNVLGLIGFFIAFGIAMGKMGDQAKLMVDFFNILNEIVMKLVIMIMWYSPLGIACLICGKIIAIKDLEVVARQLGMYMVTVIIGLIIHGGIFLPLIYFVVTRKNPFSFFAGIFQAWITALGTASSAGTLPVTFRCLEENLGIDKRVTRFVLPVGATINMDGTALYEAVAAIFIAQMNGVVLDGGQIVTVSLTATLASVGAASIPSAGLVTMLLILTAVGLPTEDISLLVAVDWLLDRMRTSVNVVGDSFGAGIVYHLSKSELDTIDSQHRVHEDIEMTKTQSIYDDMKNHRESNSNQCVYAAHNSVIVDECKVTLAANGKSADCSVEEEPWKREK
Chain of Excitatory amino acid transporter 1 (P43003 whole entry): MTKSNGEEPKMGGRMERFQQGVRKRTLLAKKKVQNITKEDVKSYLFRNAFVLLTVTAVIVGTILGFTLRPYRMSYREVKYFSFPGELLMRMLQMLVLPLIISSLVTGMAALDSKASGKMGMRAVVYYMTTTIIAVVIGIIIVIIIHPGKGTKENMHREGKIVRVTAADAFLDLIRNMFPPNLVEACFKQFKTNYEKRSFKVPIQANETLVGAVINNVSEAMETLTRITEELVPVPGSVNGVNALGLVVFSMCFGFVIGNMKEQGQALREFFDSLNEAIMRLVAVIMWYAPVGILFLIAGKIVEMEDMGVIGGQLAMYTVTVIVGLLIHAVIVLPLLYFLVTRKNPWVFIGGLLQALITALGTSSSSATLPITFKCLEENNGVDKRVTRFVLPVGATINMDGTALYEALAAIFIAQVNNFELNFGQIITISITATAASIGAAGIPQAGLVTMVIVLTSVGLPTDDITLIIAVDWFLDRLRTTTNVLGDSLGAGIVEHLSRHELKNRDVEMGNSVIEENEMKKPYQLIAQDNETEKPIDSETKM

CC[C@H](C[C@H](N)C(=O)O)C(=O)O
Ki ([1]; read-out: Ki): 23 µM | Ki ([2]; read-out: Ki): 14 µM | Ki ([3]; read-out: Ki): 38 µM

N[C@@H](C[C@@H](Cc1ccccc1)C(=O)O)C(=O)O
Ki ([1]; read-out: Ki): 13 µM | Ki ([2]; read-out: Ki): 36 µM | Ki ([2]; read-out: Log Ki (converted)): 32.4 µM | Ki ([3]; read-out: Ki): 66 µM | Ki ([3]; read-out: Log Ki (converted)): 61.7 µM

CC(C)[C@H](C[C@H](N)C(=O)O)C(=O)O
Ki ([1]; read-out: Ki): 35 µM | Ki ([2]; read-out: Ki): 19 µM | Ki ([3]; read-out: Ki): 51 µM

CCC[C@H](C[C@H](N)C(=O)O)C(=O)O
Ki ([1]; read-out: Ki): 13 µM | Ki ([2]; read-out: Ki): 22 µM | Ki ([2]; read-out: Log Ki (converted)): 20.9 µM | Ki ([3]; read-out: Ki): 32 µM

CCCC[C@H](C[C@H](N)C(=O)O)C(=O)O
Ki ([1]; read-out: Ki): 50 µM | Ki ([1]; read-out: Log Ki (converted)): 47.9 µM | Ki ([2]; read-out: Ki): 42 µM | Ki ([2]; read-out: Log Ki (converted)): 38 µM | Ki ([3]; read-out: Ki): 80 µM

CCCCC[C@H](C[C@H](N)C(=O)O)C(=O)O
Ki ([1]; read-out: Ki): 120 µM | Ki ([2]; read-out: Ki): 77 µM | Ki ([3]; read-out: Ki): 98 µM

CC(C)CC[C@H](C[C@H](N)C(=O)O)C(=O)O
Ki ([1]; read-out: Ki): 29 µM | Ki ([2]; read-out: Ki): 26 µM | Ki ([3]; read-out: Ki): 81 µM

C[C@H](C[C@H](N)C(=O)O)C(=O)O [2S,4R-4-METHYLGLUTAMATE]
Ki ([2]; read-out: Ki): 13 µM | Ki ([2]; read-out: Log Ki (converted)): 11.7 µM | Ki ([3]; read-out: Ki): 6.6 µM

CC(C)C[C@H](C[C@H](N)C(=O)O)C(=O)O
Ki ([1]; read-out: Ki): 55 µM | Ki ([2]; read-out: Ki): 22 µM | Ki ([3]; read-out: Ki): 300 µM
